Test results as given in ChEMBL document CHEMBL1799919, “Design, synthesis, biological evaluation, and structure-activity relationships of substituted phenyl 4-(2-oxoimidazolidin-1-yl)benzenesulfonates as new tubulin inhibitors mimicking combretastatin A-4” (J Med Chem, 2011).
Active and inactive are the calls of the source. The rule behind the calls is not given here.

Columns and labels:
M21 [1] = experiment: Cell cycle arrest in human M21 cells assessed as accumulation at S phase at 5 times IC50 after 24 hrs using propidium iodide staining by flow cytometric analysis (reference value: 30%); type: functional
L1210 = experiment: Antiproliferative activity against mouse L1210 cells after 48 hrs by sulforhodamine B assay; type: functional, cell-based; conditions: L1210, 48 h
K562 = experiment: Antiproliferative activity against human K562 cells after 48 hrs by sulforhodamine B assay; type: functional, cell-based; conditions: K562, 48 h
[2] = Toxicity against fertilized chicken embryo assessed as mortality at 10 ug per egg, iv by CAM assay; type: organism-based, Gallus gallus; conditions: in vivo
Summary of the method: (§1)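 Fertilized chicken eggs incubated 10 days with automatic turning, then static. HT-1080 cells (3.5 × 10^5 cells/egg) grafted onto exposed CAM. On day 11, drug in DMSO diluted into cremophor/ethanol/PBS (6.25/6.25/87.5 v/v) excipient, DMSO below 0.5%, 100 μL injected iv into 10-12 eggs. Eggs incubated to day 17, dead embryos counted. Untreated eggs used for normalization. Two independent experiments, at least 10 eggs each.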

CHO-VV 3-2 = experiment: Antiproliferative activity against colchicine- and vinblastine-resistant CHO-VV 3-2 cells after 48 hrs by sulforhodamine B assay; conditions: Cricetulus griseus, CHO-VV 3-2, 48 h
[3] = Antiproliferative activity against multidrug-resistant human CEM/VLB cells after 48 hrs by sulforhodamine B assay; type: functional
M21 [4] = experiment: Cell cycle arrest in human M21 cells assessed as accumulation at G2/M phase at 5 times IC50 after 24 hrs using propidium iodide staining by flow cytometric analysis (reference value: 9%); type: functional
MDA-MB-231 [5] = experiment: Displacement of N,N'-ethylenebis(iodoacetamide) from colchicine-binding site of beta-tubulin in human MDA-MB-231 cells at 1000 times IC50 preincubated for after 2 hrs before N,N'-ethylenebis(iodoacetamide) addition measured after 1.5 hrs by chemiluminescence assay; type: cell-based
Summary of the method: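 EBI (100 μM final) added for 1.5 h at 37 °C; controls received 0.5% DMSO. Lysates (20 μg protein) run on 10% SDS-PAGE and blotted with anti-β-tubulin (TUB 2.1). β-tubulin–EBI adduct band detected by ECL.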

MCF7 = experiment: Antiproliferative activity against human MCF7 cells after 48 hrs by sulforhodamine B assay; type: functional, cell-based; conditions: MCF7, 48 h
M21 [6] = experiment: Cell cycle arrest in human M21 cells assessed as accumulation at G0/G1 phase at 5 times IC50 after 24 hrs using propidium iodide staining by flow cytometric analysis (reference value: 61%); type: functional
CHO = experiment: Antiproliferative activity against CHO cells after 48 hrs by sulforhodamine B assay; type: functional, cell-based; conditions: Cricetulus griseus
CHO-TAX 5-6 [7] = experiment: Antiproliferative activity against paclitaxel-resistant CHO-TAX 5-6 cells after 48 hrs by sulforhodamine B assay; type: functional, cell-based; conditions: Cricetulus griseus, CHO-TAX 5-6, 48 h
HT-1080 [8] = experiment: Antivasculogenic activity against human HT1080 cells xenografted in chicken chorioallantoic membrane assessed as inhibition of tumor growth at 10 ug per egg, iv measured on day 14 by CAM assay; type: functional; set-up: scale not given: the % may be the effect or the level left
CEM-VLB = experiment: Resistant ratio of IC50 for multidrug-resistant human CEM-VLB cells to IC50 for human CEM cells; type: functional
Summary of the method: (§2)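 Ratio of the IC50 in the resistant line (CEM-VLB, CHO-TAX 5-6 or CHO-VV 3-2) to the IC50 in its parental line (CEM or CHO).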

M21 [9] = experiment: Antiproliferative activity against human M21 cells after 48 hrs by sulforhodamine B assay; type: functional, cell-based; conditions: M21, 48 h
HT-1080 [10] = experiment: Antiproliferative activity against human HT1080 cells after 48 hrs by sulforhodamine B assay; type: functional, cell-based; conditions: HT-1080, 48 h
[11] = Antiproliferative activity against mouse B16F0 cells after 48 hrs by sulforhodamine B assay; type: functional, cell-based; conditions: B16F0, 48 h
HT-29 = experiment: Antiproliferative activity against human HT-29 cells after 48 hrs by sulforhodamine B assay; type: functional, cell-based; conditions: HT-29, 48 h
DU-145 = experiment: Antiproliferative activity against human DU145 cells after 48 hrs by sulforhodamine B assay; type: functional, cell-based; conditions: DU-145, 48 h
MDA-MB-231 [12] = experiment: Antiproliferative activity against human MDA-MB-231 cells after 48 hrs by sulforhodamine B assay; type: functional, cell-based; conditions: MDA-MB-231, 48 h
[13] = Antiproliferative activity against mouse P388D1 cells after 48 hrs by sulforhodamine B assay; type: functional, cell-based; conditions: P388D1, 48 h
M21 [14] = experiment: Disruption of cytoskeleton microtubule structure of human M21 cells at 5 times IC50 after 16 hrs by indirect immunofluorescence assay; type: functional, cell-based
Summary of the method: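 Fixed in 3.7% formaldehyde, permeabilized with saponin, and stained with anti-β-tubulin (TUB 2.1), Alexa-488 secondary and DAPI. Microtubule structure scored by fluorescence microscopy.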

CHO-TAX 5-6 [15] = experiment: Resistant ratio of IC50 for paclitaxel-resistant CHO-TAX 5-6 cells to IC50 for CHO cells; type: functional, Cricetulus griseus; summary of the method: as §2
SK-OV-3 = experiment: Antiproliferative activity against human SKOV3 cells after 48 hrs by sulforhodamine B assay; type: functional, cell-based; conditions: SK-OV-3, 48 h
CCRF-CEM = experiment: Antiproliferative activity against human CEM cells after 48 hrs by sulforhodamine B assay; type: functional, cell-based
[16] = Toxicity against fertilized chicken embryo assessed as mortality at 3 ug per egg, iv by CAM assay; type: organism-based, Gallus gallus; conditions: in vivo, read-out: Activity; summary of the method: as §1
[17] = Toxicity against fertilized chicken embryo assessed as mortality at 1 ug per egg, iv by CAM assay; type: organism-based, Gallus gallus; conditions: in vivo, read-out: Activity; summary of the method: as §1
HT-1080 [18] = experiment: Antivasculogenic activity against human HT1080 cells xenografted in chicken chorioallantoic membrane assessed as inhibition of tumor growth at 3 ug per egg, iv measured on day 14 by CAM assay; type: functional; set-up: scale not given: the % may be the effect or the level left
HT-1080 [19] = experiment: Antivasculogenic activity against human HT1080 cells xenografted in chicken chorioallantoic membrane assessed as inhibition of tumor growth at 1 ug per egg, iv measured on day 14 by CAM assay; type: functional; set-up: scale not given: the % may be the effect or the level left

Compound	Activity (M21 [1]) [%]	IC50 (L1210) [nM]	IC50 (K562) [nM]	IC50 (CHO-VV 3-2) [nM]	IC50 [3] [nM]	Activity (M21 [4]) [%]	inhibition (MDA-MB-231 [5])	IC50 (MCF7) [nM]	Activity (M21 [6]) [%]	IC50 (CHO) [nM]	IC50 (CHO-TAX 5-6 [7]) [nM]	Ratio IC50 (CEM-VLB)	IC50 (M21 [9]) [nM]	IC50 (HT-1080 [10]) [nM]	IC50 [11] [nM]	IC50 (HT-29) [nM]	IC50 (DU-145) [nM]	IC50 (MDA-MB-231 [12]) [nM]	IC50 [13] [nM]	Activity (M21 [14])	other results
COc1ccc(OS(=O)(=O)c2ccc(N3CCNC3=O)cc2)cc1	5	250	240	250	320	95	Active	160	0	240	200	1.3	98	240	510	130	650	760	260	Active	Activity [2]: Active; Activity (HT-1080 [8]): 13%; Ratio IC50 (CHO-TAX 5-6 [15]): 0.83; IC50 (SK-OV-3): 320 nM; IC50 (CCRF-CEM): 250 nM
COc1ccc(/C=C\c2cc(OC)c(OC)c(OC)c2)cc1O [COMBRETASTATIN A4]	0	–	–	–	–	98	Active	5.6	2	–	–	–	4.3	–	–	61	–	–	–	Active	mortality [16]: 41%; mortality [17]: 18%; Activity (HT-1080 [18]): 45%; Activity (HT-1080 [19]): 48%
O=C1NCCN1c1ccc(S(=O)(=O)Oc2c(F)cccc2F)cc1	33	67	65	74	87	62	Active	32	5	73	38	1.3	15	65	91	29	170	100	76	Active	mortality [16]: 13%; Activity (HT-1080 [18]): Active; Ratio IC50 (CHO-TAX 5-6 [15]): 0.52; IC50 (SK-OV-3): 72 nM; IC50 (CCRF-CEM): 68 nM
CCOc1cccc(OS(=O)(=O)c2ccc(N3CCNC3=O)cc2)c1	20	19	18	39	32	78	Active	19	2	32	12	1.6	12	34	65	18	72	55	20	Active	mortality [16]: 13%; Activity (HT-1080 [18]): Active; Ratio IC50 (CHO-TAX 5-6 [15]): 0.38; IC50 (SK-OV-3): 42 nM; IC50 (CCRF-CEM): 20 nM
Cc1ccc(C)c(OS(=O)(=O)c2ccc(N3CCNC3=O)cc2)c1	20	21	18	21	23	77	Active	14	3	18	14	1.2	8.5	24	49	10	57	69	19	Active	mortality [16]: 13%; Activity (HT-1080 [18]): Active; Ratio IC50 (CHO-TAX 5-6 [15]): 0.78; IC50 (SK-OV-3): 29 nM; IC50 (CCRF-CEM): 19 nM
O=C1NCCN1c1ccc(S(=O)(=O)Oc2cc(Cl)cc(Cl)c2)cc1	20	9.6	7.2	20	19	79	Active	18	1	17	6.1	1.2	8.2	18	41	10	66	26	7.4	Active	mortality [16]: 29%; Activity (HT-1080 [18]): inactive; Ratio IC50 (CHO-TAX 5-6 [15]): 0.36; IC50 (SK-OV-3): 16 nM; IC50 (CCRF-CEM): 16 nM
COc1cc(OS(=O)(=O)c2ccc(N3CCNC3=O)cc2)cc(OC)c1OC	1	5.4	2.5	8.2	9.5	98	Active	5	1	7.4	3	1.3	4	5.9	9.2	4	8.5	9.4	2.7	Active	mortality [17]: 8%; Activity (HT-1080 [19]): 39%; Ratio IC50 (CHO-TAX 5-6 [15]): 0.41; IC50 (SK-OV-3): 6.1 nM; IC50 (CCRF-CEM): 7.1 nM
O=C1NCCN1c1ccc(S(=O)(=O)Oc2ccc(F)cc2)cc1	21	140	180	260	270	28	Active	170	51	230	86	1.4	89	190	250	120	550	360	240	Active	mortality [16]: 29%; Activity (HT-1080 [18]): inactive; Ratio IC50 (CHO-TAX 5-6 [15]): 0.37; IC50 (SK-OV-3): 210 nM; IC50 (CCRF-CEM): 200 nM
O=C1NCCN1c1ccc(S(=O)(=O)Oc2cccc(I)c2)cc1	21	19	14	20	18	77	Active	18	2	17	8.9	1.1	10	19	30	11	57	48	18	Active	mortality [16]: 43%; Activity (HT-1080 [18]): Active; Ratio IC50 (CHO-TAX 5-6 [15]): 0.52; IC50 (SK-OV-3): 23 nM; IC50 (CCRF-CEM): 17 nM
